Measurements: ChEMBL document CHEMBL5543129, “Peptide Inhibitor Targeting the Extraterminal Domain in BRD4 Potently Suppresses Breast Cancer Both In Vitro and In Vivo” (J Med Chem, 2024)
Calls of active or inactive are those of the source. Square brackets hold non-standard residues; d marks the D form. Peptide text beside a SMILES is read from it. Hyp = O=C(O)[C@@H]1C[C@@H](O)CN1; Ahx = NCCCCCC(=O)O

How the values were obtained:
MCF7 [1] = test: Downregulation of […] gene expression in human MCF7 cells at 10 uM incubated for 6 hrs by RT-qPCR analysis; format: functional, cell-based
Summary of the method: (§1)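 Cells treated with peptide (10 μM) for 6 h; c-Myc, N-myc and CCND1 mRNA measured by RT-qPCR. Three biological repeats.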

[2] = Toxicity in BALB/c mouse xenografted with human MDA-MB-231 cells assessed as change in lung morphology at 12.5 mg/kg, ip administered every 2 days in presence of 50 mg/kg JQ1; format: organism-based; conditions: in vivo, 48 h
Summary of the method: (§2)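 Female BALB/c nude mice (4–6 weeks) carried sc MDA-MB-231 xenografts (5 × 10^6 cells) and were randomized at about 50 mm3. Peptide (12.5 mg/kg ip in saline) and JQ1 (50 mg/kg ip, DMSO/10% HPBCD 1:10) were given every 2 days, alone or combined. Body weight was recorded, and heart, liver, spleen, lung and kidney morphology and weight were assessed.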

MDA-MB-231 [3] = test: Inhibition of cell migration in human MDA-MB-231 cells at 10 uM incubated for 24 hrs in presence of JMJD6 inhibitor by inverted microscopic analysis; format: functional, cell-based
Summary of the method: (§3)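 Cells are seeded at 5 × 10^5/well and scratched at 80–90% confluence. They are kept in serum-free medium with peptide (10 μM); partner agents are JQ1 5 μM, iJMJD6 10 μM, or ICI 2.5 μM. Wound area is imaged by inverted microscope at 0 and 12 or 24 h. Wound closure % = (A0−A1)/A0 × 100. Three biological repeats.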

MCF7 [4] = test: Downregulation of CCND1 gene expression in human MCF7 cells at 10 uM incubated for 6 hrs by RT-qPCR analysis; format: functional, cell-based; summary of the method: as §1
Mus musculus [5] = test: Downregulation of c-Myc mRNA expression in BALB/c mouse tumor xenografted with human MDA-MB-231 cells at 25 mg/kg, ip administered every 2 days by RT-qPCR analysis; format: functional, organism-based
Summary of the method: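 Female BALB/c nude mice (4–6 weeks) implanted subcutaneously with 5 × 10^6 cells in PBS. For MCF7 grafts, estrogen (E2, 10–2 M) is brushed on every 2 days. Treatment starts at ~50 mm3 after randomization, with peptide in normal saline ip every 2 days. Tumour mRNA is measured by RT-qPCR.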

[6] = Toxicity in BALB/c mouse xenografted with human MCF7 cells assessed as change in heart morphology at 12.5 mg/kg, ip administered every 2 days in presence of 50 mg/kg JQ1; format: organism-based; conditions: in vivo, 48 h
[7] = Downregulation of N-myc protein expression in BALB/c mouse tumor xenografted with human MCF7 cells assessed as fold change in remaining N-myc level at 25 mg/kg, ip administered every 2 days by immunoblotting analysis; format: functional
Summary of the method: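 Tumours taken from xenograft mice dosed with peptide at 25 mg/kg ip every 2 days. […] Three repeats.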

MDA-MB-231 [8] = test: Downregulation of […] gene expression in human MDA-MB-231 cells at 10 uM incubated for 6 hrs by RT-qPCR analysis; format: functional, cell-based; summary of the method: as §1
T47D [9] = test: Inhibition of colony formation in human T47D cells at 10 uM incubated for 2 weeks in presence of tamoxifen by crystal violet staining based assay; format: functional, cell-based
Summary of the method: (§4)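 Cells are seeded at 1 × 10^3/well and treated with peptide (10 μM) for 2 weeks, alone or with JQ1 5 μM, iJMJD6 10 μM, ICI 2.5 μM, or tamoxifen 3 μM (tamoxifen-resistant lines). Colonies are stained with crystal violet, dissolved in 10% acetic acid, and read at 590 nm. Three biological repeats.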

[10] = Toxicity in BALB/c mouse xenografted with human MCF7 cells assessed as change in liver morphology at 12.5 mg/kg, ip administered every 2 days in presence of 50 mg/kg JQ1; format: organism-based; conditions: in vivo, 48 h
[11] = Downregulation of […] protein expression in human MCF7 cells assessed as fold change in remaining c-Myc level at 10 uM incubated for 24 hrs by immunoblotting analysis (reference value: 1); format: functional
Summary of the method: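 Cells treated with peptide (10 μM) for 24 h. Lysates in Tris/NaCl/EDTA/1% Triton X-100, run on 10% SDS-PAGE and immunoblotted with ECL detection. β-actin as loading control. Three repeats, quantified against untreated cells.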

[12] = Toxicity in BALB/c mouse xenografted with human MCF7 cells assessed as change in lung at 12.5 mg/kg, ip administered every 2 days in presence of 12.5 mg/kg JMJD6 inhibitor; format: organism-based; conditions: in vivo, 48 h
Summary of the method: (§5)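 Female BALB/c nude mice carried MCF7 xenografts (5 × 10^6 cells sc, E2 10–2 M brushed every 2 days) and were randomized at about 50 mm3. Peptide was given at 12.5 mg/kg ip every 2 days, and iJMJD6 (DMSO/PBS 1:20) at 12.5 mg/kg ip every other day, alone or combined. Body and organ weights were recorded.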

[13] = Toxicity in BALB/c mouse xenografted with human MCF7 cells assessed as change in liver weight at 12.5 mg/kg, ip administered every 2 days in presence of 50 mg/kg JQ1; format: organism-based; conditions: in vivo, 48 h
MCF7 [14] = test: Inhibition of colony formation in human MCF7 cells at 10 uM incubated for 2 weeks by crystal violet staining based assay; format: functional, cell-based; summary of the method: as §4
[15] = Toxicity in BALB/c mouse xenografted with human MCF7 cells assessed as change in liver at 12.5 mg/kg, ip administered every 2 days in presence of 12.5 mg/kg JMJD6 inhibitor; format: organism-based; conditions: in vivo, 48 h; summary of the method: as §5
Mus musculus [16] = test: Downregulation of BRD4 mRNA expression in BALB/c mouse tumor xenografted with human MDA-MB-231 cells at 25 mg/kg, ip administered every 2 days by RT-qPCR analysis; format: functional, organism-based
T47D [17] = test: Inhibition of cell migration in human T47D cells at 10 uM incubated for 24 hrs in presence of JMJD6 inhibitor by inverted microscopic analysis; format: functional, cell-based; summary of the method: as §3
[18] = Downregulation of c-Myc protein expression in human MDA-MB-231 cells assessed as fold change in remaining c-Myc level at 10 uM incubated for 24 hrs by immunoblotting analysis (reference value: 1); format: functional
Summary of the method: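 Cells (MCF7 or MDA-MB-231 in DMEM, 10% FBS, 37 °C, 5% CO2) are treated with peptide for 24 h. Lysates are taken in Tris/NaCl/EDTA/1% Triton buffer and run on 10% SDS-PAGE. Immunoblots are normalised to β-actin loading control; three repeats.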

T47D [19] = test: Inhibition of colony formation in human T47D cells at 10 uM incubated for 2 weeks by crystal violet staining based assay; format: functional, cell-based; summary of the method: as §4
[20] = Toxicity in BALB/c mouse xenografted with human MDA-MB-231 cells assessed as change in heart weight at 12.5 mg/kg, ip administered every 2 days in presence of 50 mg/kg JQ1; format: organism-based; conditions: in vivo, 48 h; summary of the method: as §2
Mus musculus [21] = test: Downregulation of CCND1 mRNA expression in BALB/c mouse tumor xenografted with human MCF7 cells at 25 mg/kg, ip administered every 2 days by RT-qPCR analysis; format: functional, organism-based

CC[C@H](C)[C@H](NC(=O)[C@H](Cc1ccc(O)cc1)NC(=O)[C@@H]1C[C@@H](O)CN1C(=O)[C@H](C)NC(=O)[C@@H](NC(=O)CCCCCNC(=O)[C@H](CCC(=O)O)NC(=O)CNC(=O)[C@H](CS)NC(=O)[C@H](CCCCN)NC(=O)[C@H](Cc1ccccc1)NC(=O)[C@H](CCCCN)NC(=O)[C@H](CCC(N)=O)NC(=O)[C@H](CC(N)=O)NC(=O)[C@H](CCCNC(=N)N)NC(=O)[C@H](CCCNC(=N)N)NC(=O)[C@H](CCCNC(=N)N)NC(=O)[C@H](CCCNC(=N)N)NC(=O)[C@H](CCC(N)=O)NC(=O)[C@H](CCCNC(=N)N)NC(=O)[C@H](CCCNC(=N)N)NC(=O)[C@H](CCCCN)NC(=O)[C@H](CCCCN)NC(=O)[C@H](CCCNC(=N)N)NC(=O)CNC(=O)[C@@H](N)Cc1ccc(O)cc1)[C@@H](C)CC)C(=O)O (H-YGRKKRRQRRRRNQKFKCGE[Ahx]IA[Hyp]YI-OH)
0.53: fold change (FC) [11]
0.85: fold change (FC) [18]
inactive: Activity (Mus musculus [16])
0.43: fold change (FC) [7]
Non-Toxic: Activity [2] | Activity [6] | Activity [10] | Activity [12] | Activity [13] | Activity [15] | Activity [20]
active: Activity (MCF7 [1]) | inhibition (MDA-MB-231 [3]) | Activity (MCF7 [4]) | Activity (Mus musculus [5]) | Activity (MDA-MB-231 [8]) | inhibition (T47D [9]) | inhibition (MCF7 [14]) | inhibition (T47D [17]) | inhibition (T47D [19]) | Activity (Mus musculus [21])

H-YGRKKRRQRRRRNQKFKCGE-OH
active: Activity (MCF7 [1]) | inhibition (MDA-MB-231 [3]) | Activity (MCF7 [4]) | Activity (Mus musculus [5]) | Activity (MDA-MB-231 [8]) | inhibition (T47D [9]) | inhibition (MCF7 [14]) | inhibition (T47D [17]) | inhibition (T47D [19]) | Activity (Mus musculus [21])
0.45: fold change (FC) [11]
Non-Toxic: Activity [2] | Activity [6] | Activity [10] | Activity [12] | Activity [13] | Activity [15] | Activity [20]
0.38: fold change (FC) [7]
inactive: Activity (Mus musculus [16])
0.77: fold change (FC) [18]
